# From PubChem BioAssay
# CHOP UPR activ: activators of apoptotic arm of unfolded protein response (CHOP); activation, % at 10 µM; CHO-CHOP luciferase reporter, UPR activation, luminescence; percent of tunicamycin response over DMSO baseline; 330,000 tested, 0.34% active;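 active = at 10 µM dose, activation of 40% or more, normalized to positive control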;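 note: 100% = tunicamycin at 10 µg/mL and 0% = DMSO alone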
#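 Test system: CHO CHOP reporter cells. Input: 500 CHO-CHOP cells per well. Medium: F12 with 10% FBS. Technique: luciferase luminescence. Measure: percent activation relative to tunicamycin control. Dosing: 10 µM compound, 0.5% DMSO. Timing: 16-18 h cell attachment, then 6 h compound exposure, 37 °C.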
# Dynein cargo inh: dynein cargo transport inhibition | 3617.4 mouse cells, GR-EGFP nuclear translocation imaging; test concentration mostly 20 µM; stimulated with dexamethasone, 1 µM; active compounds read low | z-score, hits read low | 220,000 tested, 0.47% active | AID 1381;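 active = plate z-score of nuclear minus cytoplasmic receptor signal below a set negative limit, without overly bright fluorescence or cell loss, cut at about -3.5 in these data, passing the limit was not always enough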;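 note: z-score of nuclear minus cytoplasmic ring GR-EGFP intensity difference per well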
#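 Also added – dexamethasone, 1.0 µM final · Buffer or medium – tet-free, stripped-serum medium · Schedule – induction 48 h, compound 1 h, agonist 30 min · Detection – formaldehyde fixation, Hoechst nuclear stain, 10x automated fluorescence imaging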
# Beta2AR agonist: activates human beta-2 adrenergic receptor causing internalization; response, % (concentration not given with the values); Am2.2-beta2AR cells, FAP receptor internalization, flow cytometry; 340,000 tested, 0.43% active;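 active = response above a set limit, near 3 SD of response in nonfluorescent compounds, cut at about 42% in these data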
# Mdm2 ligase inh: Mdm2 E3 ligase (human) inhibition | cell-based MDM2 ubiquitination luciferase reporter, 2 h; 0 = plate control, 100 = twice control, blank-subtracted | 210,000 tested, 0.11% active | AID 1230 | signal enhancement, % at 5 µM;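 active = signal enhancement of 30% or more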;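 note: luminescence tracks abundance of the self-degrading MDM2-luciferase fusion protein; higher signal means inhibition of MDM2 E3 ligase activity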
# Target sequence (Q00987 whole entry, looked up, the tested form may be a part): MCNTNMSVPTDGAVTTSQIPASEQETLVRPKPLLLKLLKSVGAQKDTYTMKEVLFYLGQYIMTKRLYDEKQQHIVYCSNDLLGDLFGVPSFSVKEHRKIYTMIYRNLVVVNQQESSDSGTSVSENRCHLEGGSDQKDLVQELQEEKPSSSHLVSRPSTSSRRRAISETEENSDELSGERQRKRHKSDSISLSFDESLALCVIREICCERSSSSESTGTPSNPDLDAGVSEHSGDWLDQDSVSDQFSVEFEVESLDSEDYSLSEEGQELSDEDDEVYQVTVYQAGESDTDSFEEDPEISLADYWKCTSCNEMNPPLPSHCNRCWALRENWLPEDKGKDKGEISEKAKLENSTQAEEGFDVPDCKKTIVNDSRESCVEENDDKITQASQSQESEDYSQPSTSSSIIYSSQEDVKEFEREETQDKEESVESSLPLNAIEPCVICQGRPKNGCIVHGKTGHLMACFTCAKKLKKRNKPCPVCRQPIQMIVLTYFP
#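 system = mammalian cells stably expressing self-ubiquitinating, self-degrading MDM2 E3–luciferase fusion | quantity = 2000 cells per well seeded | incubation = 4 h cell settling then 2 h compound exposure, 37 °C | signal = SteadyLite luminescence, 15 min reagent step | benchmarks = plate control and blank wells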
# XBP1 UPR activ: activators of adaptive arm of unfolded protein response (XBP1); CHO-XBP1 luciferase reporter, IRE1-XBP1 UPR activation, luminescence; percent of tunicamycin response, DMSO as zero; activation, % at 20 µM; 330,000 tested, 0.33% active;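 active = versus positive control, 20 µM dose yields 30% or more activation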;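 note: 100% = tunicamycin at 10 µg/mL and 0% = DMSO only wells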
#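 Material: IRE1-XBP1 luciferase reporter CHO line / Quantity: one thousand reporter cells per well / Buffer or medium: F12 with 10% serum / Compound: 20 µM single concentration, DMSO 1% / Times: 6 h treatment, 37 °C / Detection: Steady-Glo luciferase glow luminescence, 10 min after reagent addition / Benchmarks: tunicamycin high, DMSO low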
# Mdm2 MdmX PPI: inhibitors of human Mdm2/MdmX interaction; inhibition, % at 8 µM; O15151+Q00987; 330,000 tested, 3% active; SaOS-2 split-luciferase Mdm2/MdmX complementation, luminescence;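 active = inhibition of at least 50% at 8 µM in the primary screen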
# Mdm2-MdmX conf: confirmation of human Mdm2/MdmX interaction inhibitors. shares compounds with Mdm2 MdmX PPI. Mdm2-MdmX binding, luminescent assay. inhibition, % at 8 µM. 10,000 tested, 55% active; in the data active = inhibition above about 40%
# FLuc counter: counter-screen for Mdm2/MdmX inhibitors: full-length luciferase; shares compounds with Mdm2 MdmX PPI; AID 504607; inhibition, % at 8 µM; 6,200 tested, 77% active; SaOS-2 full-length luciferase counterscreen, luminescence;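 active = mean inhibition at 8 µM reaching about 37%, which flags the compound as non-specific, limit read from the data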;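 note: p53-null SaOS-2 cells with luciferase driven by a doxycycline-inducible promoter; compound on cells about two nights before reading with doxycycline added after day one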
# An asterisk follows results filed as active; x = no result given. Shown are actives, neighbours in structure and some others; about 3.7% of the full set was active somewhere.
SMILES,CHOP UPR activ,Dynein cargo inh,Beta2AR agonist,Mdm2 ligase inh,XBP1 UPR activ,Mdm2 MdmX PPI,Mdm2-MdmX conf,FLuc counter
C[C@H](CO)N1C[C@H](C)[C@@H](CN(C)C(=O)Nc2ccc3c(c2)OCO3)Oc2c(NC(=O)Nc3ccc(C(F)(F)F)cc3)cccc2C1=O,11,x,20,x,9,80*,69*,68*
Cc1c(C(=O)Nc2nc(-c3ccccn3)cs2)oc2ccccc12,3,x,23,x,5,67*,64*,47*
COc1ccc(/C(N)=N/OC(=O)c2cccc([N+](=O)[O-])c2C)cc1OC,5,1.1,1,-10,7,17,x,x
CCOC(=O)c1ccc(N2C(=O)c3n[nH]c(C)c3C2c2ccco2)cc1 (centres undefined),0,-0.53,-15,-5,-1,28,x,x
Cc1ccc(/C=N/NC(=O)c2c(-c3ccccc3)noc2C)c(O)c1,-2,x,2,x,-1,65*,62*,31
CC(C)[C@H](NS(=O)(=O)c1ccc(Cl)cc1)C(=O)OCC(=O)NCCN1C(=O)CSC1=O,-2,x,11,x,-3,18,x,x
CC1CCC(N2CCN(C(=O)c3ccccc3F)CC2)CC1 (centres undefined),1,x,16,x,-5,-67,x,x
Cc1nc(N)nc(-c2ccccc2O)n1,-1,-0.034,2,2,1,26,x,x
Cc1ccc(C)c(N2CCN(CCCNC(=O)Cn3cccc3C(=O)c3ccccc3)CC2)c1,-1,-0.31,18,4,0,59*,24,x
c1ccc2c(c1)CCc1ccccc1C2=C1CCNCC1,2,x,10,x,-1,67*,49*,73*
COc1ccc(CN(C)C(=O)CSc2nnc(C3CC3)n2C2CC2)cc1,1,x,-3,x,0,25,x,x
CC(=O)c1ccc(N2CCN(S(=O)(=O)c3ccc4ccccc4c3)CC2)cc1,-1,x,11,x,-2,9,x,x
COc1ccc(NC(=O)c2cccc3c2C(=O)c2ccc(-c4ccc(F)cc4OCc4ccccc4)cc2S3(=O)=O)cc1,3,x,2,x,0,78*,31,x
COc1cccc2c1C(=O)c1c(O)c3c(c(O)c1C2=O)C[C@@](O)(C(=O)CO)C[C@@H]3O[C@H]1C[C@H](N)[C@@H](O)[C@H](C)O1,-1,x,-34,x,-6,94*,100*,4
Cc1c(C(=O)Nc2cc(S(=O)(=O)N3CCOCC3)ccc2N2CCN(C)CC2)oc2ccccc12,-1,0.41,1,-8,4,56*,39,65*
COCCNC(=O)C(=O)Nc1ccc2c(c1)N(S(=O)(=O)c1cccs1)CCC2,0,x,-14,x,1,56*,72*,64*
CSc1nc(N(C)NC(=O)c2ccc(Cl)cc2)c2ccccc2n1,1,0.15,21,-7,9,62*,56*,88*
COc1cc(/C=C(\CC(=O)O)c2nc3ccccc3s2)ccc1OCC(=O)Nc1ccccc1F,x,x,1,x,x,x,x,x
CCN(CC)CCN(C(=O)CCS(=O)(=O)c1ccccc1)c1nc2c(C)cc(C)cc2s1,30,x,1,x,-4,51*,37,87*
O=C(CN1C(=O)/C(=C/c2ccc(F)cc2)SC1=S)NC1C=CS(=O)(=O)C1 (centres undefined),1,x,9,x,-2,10,x,x
N#Cc1c(C(F)(F)F)cc(-c2ccccc2)nc1SCC(=O)Nc1sc2c(c1C#N)CCC2,7,-0.18,10,-6,2,72*,64*,55*
Cc1cc(C(=O)C(C)OC(=O)c2ccc(NC(=O)CC#N)cc2)c(C)n1-c1ccccc1 (centres undefined),-2,x,8,x,-6,-7,x,x
CC1([N+](=O)[O-])COC2(CCCCC2)OC1,x,x,6,x,x,x,x,x
CCOC(=O)c1ncccc1NC(=O)CC(=O)Nc1cccnc1C(=O)OCC,2,x,-11,x,0,20,x,x
COc1cc(/C=N/NC(N)=O)ccc1OCC(=O)Nc1cc(C)c(C)cc1Br,4,-0.16,-3,1,18,81*,50*,106*
SMILES,CHOP UPR activ,Dynein cargo inh,Beta2AR agonist,Mdm2 ligase inh,XBP1 UPR activ,Mdm2 MdmX PPI,Mdm2-MdmX conf,FLuc counter
COCCN(CCOC)C(=O)c1ccc(NS(=O)(=O)c2ccc3[nH]c(=O)[nH]c3c2)cc1,2,x,3,x,-3,-6,x,x
CCOC(=O)c1c(S(=O)(=O)NCC(=O)Nc2ccc(OC)cc2)c(C)n(C)c1C,-1,x,-4,x,-4,18,x,x
OC(COc1ccc(CNCCc2ccccc2F)cc1)CN1CCCCC1 (centres undefined),3,-0.73,14,-4,4,55*,40*,54*
COc1cc(OC)c2c(-c3ccccc3)cc(=O)oc2c1C(CCN1CCCC(C)C1)c1ccc2c(c1)OCO2 (centres undefined),9,-1.3,18,13,10,74*,37,77*
C[C@@H]1CC2OC(=O)[C@@]3(C)C(=O)CC[C@@](C)(C23)[C@@]1(O)CCc1ccoc1 (some centres undefined),1,x,2,x,-8,-8,x,x
CCCOc1ccc(C(=O)CCC(=O)OCC(=O)N2CCN(S(=O)(=O)c3ccc(C)cc3C)CC2)cc1,x,x,-1,x,x,x,x,x
COc1cccc2sc(NN)nc12,0,1.9,4,-18,-1,6,x,x
Cc1ccc(CNC(=O)CN(c2ccc(C)cc2)S(=O)(=O)c2c(C)nn(C)c2C)cc1,0,x,-3,x,-9,53*,51*,63*
CN(Cc1ccco1)c1ncnc2ccc(-c3ccc4c(ccn4C)c3)cc12,-1,x,22,x,17,51*,53*,66*
COc1ccc2nc(NC(=O)C3CCN(S(=O)(=O)c4cccs4)CC3)sc2c1,3,1.8,10,-5,-3,52*,15,x
O=C(NNc1c2ccccc2nc2ccccc12)c1ccc(Cl)cc1,4,x,25,x,0,87*,67*,43*
COc1cc(C(=O)OCC(=O)NC2CC2)ccc1OCCC(C)C,2,x,-3,x,-2,0,x,x
